Laboratory results reported in PMC9273292 (Journal of Ethnopharmacology, 2022).

Tests used:
[1] = CCK-8 cytotoxicity assay; type: cell-based; details: human, HRT-18 cells
Outline: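 Viability of HRT-18 cells is read by CCK-8 per the kit protocol. Cells are kept in RPMI 1640 with 10% FBS, sodium pyruvate, NEAA and 0.025M HEPES at 37 °C, 5% CO2. Run in triplicate. CC50 comes from a four-parameter log(inhibitor) vs response fit of mean values.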

[2] = biological target: SARS-CoV-2 Nsp14N7 methyltransferase (Severe acute respiratory syndrome coronavirus 2, UniProt P0DTD1); assay: Nsp14N7-MTase inhibition assay; type: biochemical
[3] = biological target: recombinant SARS-CoV-2 PLpro (Severe acute respiratory syndrome coronavirus 2, UniProt P0DTD1); assay: PLpro inhibition assay; type: biochemical
[4] = tested on: Mpro; details: SARS-CoV-2 model; ref Alhadrami et al., 2021; cited from earlier work
[5] = tested on: HCoV-OC43; assay: Antibody-based EC50 assay; type: cell-based, human coronavirus OC43; details: CC50/EC50, HRT-18 cells
Outline: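 HRT-18 cells (RPMI 1640, 10% FBS, 37 °C, 5% CO2) infected with HCoV-OC43 and treated with test compound. Viral nucleocapsid is detected with an anti-OC43 nucleocapsid antibody. Run in triplicate. EC50 comes from a four-parameter log(inhibitor) vs response fit of mean values. SI = CC50/EC50.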

[6] = tested on: Mpro; details: cited from earlier work
[7] = tested on: HCoV-OC43; assay: Transmission electron microscopy of infected HRT-18 cells; type: cell-based, human coronavirus OC43; details: 4 μM, 48 hpi
Outline: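 HRT-18 monolayers are inoculated with 100 TCID50 HCoV-OC43 for 2 h at 37 °C. Inoculum is then replaced by RPMI 1640 with 2% FBS containing test compound or DMSO. At 48 hpi, virus particles are examined by negative staining under transmission electron microscopy.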

[8] = tested on: HCoV-OC43; assay: Cytopathic effect; type: cell-based, human coronavirus OC43; details: 100 TCID50, 72 hpi, two-fold serial dilutions
Outline: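 Confluent cell monolayers are infected with 100 TCID50 HCoV-OC43 (titre by Reed-Muench) and given two-fold serial dilutions of test compound. At 72 hpi, CPE (lysis, rounding, vacuolization) is scored by phase-contrast microscopy; absence of CPE is taken as activity. Remdesivir is the positive control.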

[9] = tested on: HCoV-OC43; assay: Immunofluorescence analysis of HCoV-OC43 nucleocapsid in infected HRT-18 cells; type: cell-based, human coronavirus OC43; details: 4 μM, 48 hpi

| Compound | CC50 [1] [µM] | IC50 [2] [µM] | IC50 [3] [µM] | concentration inhibiting Mpro activity [4] [µmol/L] | Selective index (SI) [5] | concentration inhibiting Mpro activity by competitive inhibition [6] [µmol/L] | viral particles in infected cells under TEM [7] | inhibition of CPE caused by HCoV-OC43 infection [8] | fluorescence signal of virus particles (HCoV-OC43 nucleocapsid) [9] |
| --- | --- | --- | --- | --- | --- | --- | --- | --- | --- |
| C=C(C)[C@@H]1CC[C@]2(C(=O)O)CC[C@]3(C)[C@H](CC[C@@H]4[C@@]5(C)CC[C@H](O)C(C)(C)[C@@H]5CC[C@]43C)[C@@H]12 [Compound 1, betulinic acid] | 19.4 | 1.12 | 2.03 | 14.55 | 8.04 | 10 | no viral particles were detected | showed antiviral activity | substantially reduced the fluorescence signal of virus particles |
| C[C@H]1[C@H](C)CC[C@]2(C)CC[C@]3(C)C(=CC[C@@H]4[C@@]5(C)CC[C@H](O)C(C)(C)[C@@H]5CC[C@]43C)[C@H]12 [Compound 2, α-amyrin] | 24 |  |  |  | 6.03 |  |  | showed antiviral activity |  |
| O=C1C[C@@H](c2ccc(O)cc2)Oc2cc(O)cc(O)c21 [Compound 5, naringenin] |  |  |  |  |  |  |  | showed antiviral activity |  |
| O=C1C[C@@H](c2ccc(O)c(O)c2)Oc2cc(O)cc(O)c21 [Compound 8, eriodictyol] |  |  |  |  |  |  |  | showed antiviral activity |  |
| O=c1c(O)c(-c2ccc(O)c(O)c2)oc2cc(O)cc(O)c12 [Compound 11, quercetin] | 34 |  |  |  | 7.29 |  |  | showed antiviral activity |  |
